Experimental data reported in ChEMBL document CHEMBL1125644, “A new class of calcium antagonists. 2. Synthesis and biological activity of 11-[[4-[4-(4-fluorophenyl)-1-piperazinyl]butyryl]amino]-6,11- dihydrodibenzo[b,e]-thiepin maleate and related compounds” (J Med Chem, 1991).
Active and inactive are the calls of the source. The rule behind the calls is not given here.

Tests used:
[1] = species on record: Rattus norvegicus; assay: Inhibition of calcium activation was assessed against calcium-induced constriction of potassium-depolarized rat aorta (Negative logarithm of the molar concentration); assay type: functional, organism-based; conditions: read-out: pA2 (converted)
[2] = species on record: Rattus norvegicus; assay: Inhibitory effect of compound on calcium influx by high potassium in isolated rat aorta; assay type: functional
Procedure, shortened: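 Rat aortic strips; compound present 30 min before and during 45Ca incubation under high potassium. Strips then washed 60 min at 4 °C in La-substituted solution (73.8 mM LaCl3, 5.5 mM glucose, 24 mM Tris), dissolved in toluene at 40 °C, counted by liquid scintillation; expressed as apparent tissue 45Ca content (mmol/kg wet wt).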

[3] = species on record: Rattus norvegicus; assay: Inhibitory effect of compound on contraction induced by high potassium in isolated rat aorta; assay type: functional
Procedure, shortened: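 Std-Wistar rat thoracic aorta spiral strips (3–4 mm × ~30 mm) under 1.0 g tension in Krebs-bicarbonate, 95% O2/5% CO2, 37 °C, depolarized; isometric contraction to Ca2+ recorded.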

[4] = system: Rattus norvegicus; assay: Preventive effect of compound was measured on vasopressin-induced ST depression rats at 10 mg/kg po dose after 3h of administration; -=No significance; assay type: functional, organism-based; parameters: dose 10 mg/kg
Procedure, shortened: (§1)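 Male Donryu rats (150-220 g), pentobarbital 60 mg/kg ip. Compound in 0.5% tragacanth given orally; vasopressin 0.2 IU/kg iv via femoral vein cannula. Lead II ECG ST depression measured every 30 s for 5 min after vasopressin. 10-20 experiments; + means p < 0.05 vs control, - not significant.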

[5] = system: Rattus norvegicus; assay: Preventive effect of compound was measured on vasopressin-induced ST depression rats at 3 mg/kg po dose after 1 hr of administration; -=No significance; assay type: functional, organism-based; parameters: dose 3 mg/kg; procedure, shortened: as §1
[6] = species on record: Rattus norvegicus; assay: inhibitory effect of compound on contraction induced by high potassium in isolated rat aorta; assay type: functional
Procedure, shortened: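 Isolated rat aortic strips contracted with high potassium; compound added 30 min before measurement.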

[7] = system: Rattus norvegicus; assay: Preventive effect of compound was measured on methacholine-induced ST elevation in anesthetized rats at 0.1 mg/kg iv dose without test compound; assay type: functional
Procedure, shortened: (§2)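 Male Sprague-Dawley rats (~500 g), pentobarbital 60 mg/kg ip. Methacholine 8 μg/kg bolus via carotid cannula near aortic valve into coronary ostia, before, at 0.5 min and every 5 min after iv compound (femoral vein; vehicle 5% ethanol in saline). Lead II ECG ST amplitude; mean ± SE, n=5; paired Student's t-test.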

[8] = system: Rattus norvegicus; assay: Preventive effect of compound was measured on vasopressin-induced ST depression rats at 10 mg/kg po dose after 1 hr of administration; +=Differ from control value; assay type: functional, organism-based; parameters: dose 10 mg/kg; procedure, shortened: as §1
[9] = system: Rattus norvegicus; assay: Preventive effect of compound was measured on methacholine-induced ST elevation in anesthetized rats at 1 mg/kg iv dose with test compound (0-90 min); assay type: functional; procedure, shortened: as §2
[10] = system: Rattus norvegicus; assay: Preventive effect of compound was measured on methacholine-induced ST elevation in anesthetized rats at 0.3 mg/kg iv dose with test compound (0-90 min); assay type: functional; procedure, shortened: as §2
[11] = system: Rattus norvegicus; assay: Preventive effect of compound was measured on methacholine-induced ST elevation in anesthetized rats at 0.1 mg/kg iv dose with test compound (0-90 min); assay type: functional; procedure, shortened: as §2
[12] = system: Rattus norvegicus; assay: Preventive effect of compound was measured on vasopressin-induced ST depression rats at 30 mg/kg po dose after 7 hr of administration; -=No significance; assay type: functional, organism-based; parameters: dose 30 mg/kg; procedure, shortened: as §1
[13] = system: Rattus norvegicus; assay: Preventive effect of compound was measured on vasopressin-induced ST depression rats at 30 mg/kg po dose after 1 hr of administration; +=Differ from control value; assay type: functional, organism-based; parameters: dose 30 mg/kg; procedure, shortened: as §1
[14] = system: Rattus norvegicus; assay: Preventive effect of compound was measured on methacholine-induced ST elevation in anesthetized rats at 1 mg/kg iv dose without test compound; assay type: functional; procedure, shortened: as §2
[15] = system: Rattus norvegicus; assay: Preventive effect of compound was measured on vasopressin-induced ST depression rats at 10 mg/kg po dose after 2 hr of administration; +=Differ from control value; assay type: functional, organism-based; parameters: dose 10 mg/kg; procedure, shortened: as §1
[16] = system: Rattus norvegicus; assay: Preventive effect of compound was measured on vasopressin-induced ST depression rats at 30 mg/kg po dose after 3h of administration; +=Differ from control value; assay type: functional, organism-based; parameters: dose 30 mg/kg; procedure, shortened: as §1
[17] = system: Rattus norvegicus; assay: Preventive effect of compound was measured on methacholine-induced ST elevation in anesthetized rats at 0.3 mg/kg iv dose without test compound; assay type: functional; procedure, shortened: as §2
[18] = system: Rattus norvegicus; assay: Preventive effect of compound was measured on vasopressin-induced ST depression rats at 10 mg/kg po dose after 3h of administration; +=Differ from control value; assay type: functional, organism-based; parameters: dose 10 mg/kg; procedure, shortened: as §1
[19] = system: Rattus norvegicus; assay: Preventive effect of compound was measured on vasopressin-induced ST depression rats at 30 mg/kg po dose after 7 hr of administration; +=Differ from control value; assay type: functional, organism-based; parameters: dose 30 mg/kg; procedure, shortened: as §1
[20] = system: Rattus norvegicus; assay: Preventive effect of compound was measured on vasopressin-induced ST depression rats at 3 mg/kg po dose after 1 hr of administration; +=Differ from control value; assay type: functional, organism-based; parameters: dose 3 mg/kg; procedure, shortened: as §1

| SMILES | Kb [1] | also measured |
| --- | --- | --- |
| O=C(CCCN1CCN(Cc2ccccc2)CC1)NC1c2ccccc2CSc2ccccc21 (stereo not drawn) | 2.88 nM |  |
| O=C(CCCN1CCN(c2ccc(C(F)(F)F)cc2)CC1)NC1c2ccccc2C=Cc2ccccc21 | 2.09 nM |  |
| COc1ccc(N2CCN(CCCC(=O)NC3c4ccccc4C=Cc4ccccc43)CC2)cc1OC | 5.01 nM |  |
| COc1ccc(CCN(C)CCCC(C#N)(c2ccc(OC)c(OC)c2)C(C)C)cc1OC (stereo not drawn) | 6.92 nM |  |
| O=C(CCN1CCN(c2ccc(F)cc2)CC1)NC1c2ccccc2CSc2ccccc21 (stereo not drawn) | 2.82 nM |  |
| O=C(CCCN1CCN(c2ccc(F)cc2)CC1)NC1c2ccccc2Oc2ccccc21 | 69.2 nM |  |
| O=C(CCCCN1CCN(c2ccc(F)cc2)CC1)NC1c2ccccc2C=Cc2ccccc21 | 4.47 nM |  |
| O=C(CCCN1CCN(c2ccc(F)cc2)CC1)NC1c2ccccc2CCc2ccccc21 | 9.33 nM |  |
| O=C(CCCN1CCN(C(=O)c2ccccc2)CC1)NC1c2ccccc2C=Cc2ccccc21 | 20.9 nM |  |
| O=C(CCCN1CCN(c2ccc(F)cc2)CC1)NC1c2ccccc2-c2ccccc21 | 69.2 nM |  |
| O=C(CCCN1CCN(Cc2ccccc2)CC1)NC1c2ccccc2C=Cc2ccccc21 | 6.03 nM |  |
| O=C(CCCCN1CCN(c2ccc(F)cc2)CC1)NC1c2ccccc2CSc2ccccc21 (stereo not drawn) | 3.47 nM |  |
| COC(=O)C1=C(C)NC(C)=C(C(=O)OC)C1c1ccccc1[N+](=O)[O-] [NIFEDIPINE] |  | IC50 [2]: 4 nM; IC50 [3]: 2 nM |
| O=C(CCCN1CCN(c2ccccc2F)CC1)NC1c2ccccc2C=Cc2ccccc21 | 3.47 nM |  |
| COc1ccc([C@@H]2Sc3ccccc3N(CCN(C)C)C(=O)[C@@H]2OC(C)=O)cc1 [DILTIAZEM] |  | Activity [4]: inactive; Activity [5]: inactive; IC50 [2]: 352 nM; IC50 [6]: 203 nM; Activity [7]: 0.227 delta mV; Activity [8]: Active; Activity [9]: 0.091 delta mV; Activity [10]: 0.059 delta mV; Activity [11]: 0.148 delta mV; Activity [12]: inactive; Activity [13]: Active; Activity [14]: 0.223 delta mV; Activity [15]: Active; Activity [16]: Active |
| O=C(CCCN1CCN(CC(=O)c2ccccc2)CC1)NC1c2ccccc2CSc2ccccc21 (stereo not drawn) | 15.5 nM |  |
| O=C(CCCN1CCN(c2ccc(F)cc2)CC1)NC1c2ccccc2Sc2ccccc21 | 10.5 nM |  |
| COc1cccc(N2CCN(CCCC(=O)NC3c4ccccc4C=Cc4ccccc43)CC2)c1 | 5.37 nM |  |

| SMILES | Kb [1] | also measured |
| --- | --- | --- |
| O=C(CCCN1CCN(c2ccccc2)CC1)NC1c2ccccc2C=Cc2ccccc21 | 3.72 nM |  |
| COc1ccc(N2CCN(CCCC(=O)NC3c4ccccc4CSc4ccccc43)CC2)cc1 (stereo not drawn) | 3.39 nM |  |
| O=C(CCCN1CCN(c2ccc(F)cc2)CC1)NC1c2ccccc2C=Cc2ccccc21.O=C(O)/C=C\C(=O)O | 1.05 nM | Activity [7]: 0.165 delta mV; Activity [17]: 0.188 delta mV; Activity [9]: 0.083 delta mV; Activity [10]: 0.042 delta mV; Activity [14]: 0.224 delta mV |
| O=C(CCCN1CCN(c2ccc(Cl)cc2)CC1)NC1c2ccccc2CSc2ccccc21 (stereo not drawn) | 2.82 nM |  |
| O=C(CCCN1CCN(c2ccc(F)cc2)CC1)NC1c2ccccc2COc2ccccc21 (stereo not drawn) | 33.1 nM |  |
| O=C(CCCN1CCN(C(=O)c2ccccc2)CC1)NC1c2ccccc2CSc2ccccc21 (stereo not drawn) | 36.3 nM |  |
| O=C(CCCN1CCN(CCCc2ccccc2)CC1)NC1c2ccccc2CSc2ccccc21 (stereo not drawn) | 12.3 nM |  |
| Cc1ccc(N2CCN(CCCC(=O)NC3c4ccccc4CSc4ccccc43)CC2)cc1 (stereo not drawn) | 3.31 nM |  |
| O=C(CCCN1CCN(c2ccc(F)cc2)CC1)NC1c2ccccc2CSc2ccccc21.O=C(O)/C=C\C(=O)O (stereo not drawn) [MONATEPIL MALEATE] | 1.95 nM | Activity [18]: Differ from control value; IC50 [2]: 16 nM; IC50 [6]: 21 nM; Activity [7]: 0.198 delta mV; Activity [19]: Differ from control value; Activity [20]: Differ from control value; Activity [17]: 0.203 delta mV; Activity [8]: Differ from control value; Activity [9]: 0.088 delta mV; Activity [10]: 0.093 delta mV; Activity [13]: Differ from control value; Activity [14]: 0.241 delta mV; Activity [15]: Differ from control value |
| O=C(CCCN1CCN(CCc2ccccc2)CC1)NC1c2ccccc2C=Cc2ccccc21 | 8.91 nM |  |
| O=C(CCCN1CCN(C/C=C/c2ccccc2)CC1)NC1c2ccccc2CSc2ccccc21 (stereo not drawn) | 7.59 nM |  |
| O=C(CCCN1CCN(S(=O)(=O)Oc2ccccc2)CC1)NC1c2ccccc2CSc2ccccc21 (stereo not drawn) | 10.5 nM |  |
| O=C(CCCN1CCN(c2ccc([N+](=O)[O-])cc2)CC1)NC1c2ccccc2CSc2ccccc21 (stereo not drawn) | 7.94 nM |  |
| O=C(CCCN1CCN(C/C=C/c2ccccc2)CC1)NC1c2ccccc2C=Cc2ccccc21 | 30.9 nM |  |
| O=C(CCCN1CCN(c2ccccc2F)CC1)NC1c2ccccc2CSc2ccccc21 (stereo not drawn) | 3.24 nM |  |
| O=C(CCCN1CCN(C(=O)Oc2ccccc2)CC1)NC1c2ccccc2CSc2ccccc21 (stereo not drawn) | 13.2 nM |  |
| O=C(CCCN1CCN(c2ccccc2)CC1)NC1c2ccccc2CSc2ccccc21 (stereo not drawn) | 1.74 nM |  |
| O=C(CCN1CCN(c2ccc(F)cc2)CC1)NC1c2ccccc2C=Cc2ccccc21 | 2.75 nM |  |
